Assay outcomes deposited in PubChem by The Scripps Research Institute Molecular Screening Center.
CHRM4 antagonist: blocks acetylcholine activation of human M4 receptor; P08173; CHO-hM4 cells, ACh EC80, Fluo-8 calcium fluorescence; inhibition, % at 3 µM; hit rate 0.73% among 360,000; AID 624125;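 active = inhibition above its plate's cutoff, the mean inhibition of sample wells plus 3 SD, cut at about 27% in these data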
M5 antag: antagonists of human muscarinic M5 receptor (CHRM5); P08912; CHO-hM5 cells, Fluo-8 calcium fluorescence, ACh EC80; inhibition, % at 3 µM; hit rate 0.59% among 360,000;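 active = inhibition above a per-plate cutoff, the mean of that plate's test compounds plus 3 SD, cut at about 27% in these data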
Target sequence (P08912 whole entry, looked up): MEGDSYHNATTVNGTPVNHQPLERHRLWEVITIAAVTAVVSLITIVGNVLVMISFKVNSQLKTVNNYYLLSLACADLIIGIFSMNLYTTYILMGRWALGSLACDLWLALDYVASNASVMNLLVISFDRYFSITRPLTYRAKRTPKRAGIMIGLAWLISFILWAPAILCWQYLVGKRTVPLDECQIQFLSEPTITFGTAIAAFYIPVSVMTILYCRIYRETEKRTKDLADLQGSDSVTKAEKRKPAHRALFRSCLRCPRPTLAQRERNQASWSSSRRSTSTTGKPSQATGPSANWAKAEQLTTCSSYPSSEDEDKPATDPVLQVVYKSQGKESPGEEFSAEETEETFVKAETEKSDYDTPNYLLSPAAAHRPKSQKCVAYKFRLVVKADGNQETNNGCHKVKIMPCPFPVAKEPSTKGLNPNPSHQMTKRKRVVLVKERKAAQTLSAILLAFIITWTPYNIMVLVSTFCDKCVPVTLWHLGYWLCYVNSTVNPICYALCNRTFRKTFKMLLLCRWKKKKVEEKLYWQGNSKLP
M4 ag: agonists of human muscarinic M4 receptor (CHRM4) | P08173 | CHO-K1 hM4/Gqi5, Fluo-8 calcium fluorescence; vehicle 0%, full acetylcholine response 100% | activation, % at 3 µM | hit rate 0.14% among 360,000 | AID 624127;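 active = activation above the run mean over all test wells plus 3 SD, cut at about 32% in these data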;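 note: peak over basal fluorescence ratio per well then scaled between controls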
M5 PAM: potentiates acetylcholine response at human M5 receptor | P08912 | CHO-K1 hM5, Fluo-8 calcium, ACh EC20 PAM; 0% = ACh EC20, 100% = ACh EC100 | activation, % at 3 µM | hit rate 0.3% among 360,000 | AID 624038;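 active = activation above the run cutoff, the mean activation of all test compounds plus 3 SD, cut at about 18% in these data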
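Measured by: Fluo-8 calcium fluorescence; material: human M5 receptor in CHO-K1 cells; schedule: Post-acetylcholine fluorescence recording 140 s; benchmarks: low control EC20 acetylcholine (0%), high control EC100 acetylcholine (100%); read-out: Max/basal fluorescence ratio as % of EC20–EC100 ACh window; compound: single dose, 3 µM nominal final test concentration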
CHRM4 PAM: positive allosteric modulators of human muscarinic M4 receptor; P08173; CHO-K1 hM4/Gqi5, Fluo-8 calcium fluorescence, ACh EC20; 0% = ACh EC20, 100% = maximal ACh; activation, % at 3 µM; hit rate 0.4% among 360,000; AID 624126;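 active = activation above its plate's cutoff, the mean activation of sample wells plus 3 SD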
M5 ag: CHRM5 agonism in calcium assay; P08912; CHO-K1 hM5 cells, Fluo-8 calcium fluorescence; 0% DMSO wells, 100% maximal acetylcholine response; activation, % at 3 µM; hit rate 0.19% among 360,000;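 active = activation above the run's mean over test compounds plus 3 SD, cut at about 23% in these data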;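 note: signal is peak over basal fluorescence ratio across the kinetic read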
Numbers stand for hits; n = inactive. Hits are enriched below; roughly 1.8% of the tested compounds scored in any of these assays.

SMILES	CHRM4 antagonist	M5 antag	M4 ag	M5 PAM	CHRM4 PAM	M5 ag
C[C@]12CC[C@H]3[C@@H](CCC4=CC(=O)CC[C@@]43C)[C@@H]1CC[C@@H]2C(=O)CO	n	n	n	n	n	n
O=[N+]([O-])c1ccc(C[n+]2cccc3c4ccccc4ccc32)cc1	n	n	n	n	n	n
Cc1ccc(Nc2cc(C)nn2-c2nc(C)cc(=O)[nH]2)cc1	59	41	n	n	n	n
COc1cc(C(=O)OCc2cccc(OC)c2OC)ccc1OCC(=O)N1CCOCC1	n	n	n	n	22	n
CN(C)c1ccc(/C=C2\SC(=S)N(Nc3ncc(C(F)(F)F)cc3Cl)C2=O)cc1	35	31	n	n	n	n
COc1ccc(C(O)c2nc(-c3ccc(N(C)C)cc3)cs2)cc1 (stereo not drawn)	n	n	38.3	n	n	n
O=c1cc(-c2ccc(O)cc2)oc2ccc(O)cc12	n	n	n	n	42	n
O=C(COc1ccc(Cl)cc1Cl)NCc1ccncc1	30	n	n	n	n	n
COc1cc(NC(=S)NCCN2CCOCC2)cc(OC)c1	n	n	n	n	23	n
COc1ccc(/C=C2\SC(=S)NC2=O)cc1OS(=O)(=O)c1ccc(NC(C)=O)cc1	n	n	n	n	n	n
CC(C)CCN1CCC[C@]2(N[C@H](c3ccc(C(F)(F)F)cc3)[C@@H]3C(=O)N(Cc4ccccc4)C(=O)[C@@H]32)C1=O	n	n	n	n	n	n
CCSC1=C(C#N)C(c2ccccc2Cl)C(C(=O)c2cccs2)C(O)(C(F)(F)F)N1 (stereo not drawn)	n	n	n	n	n	n
Nc1nc(N2CCN(c3ccccn3)CC2)nc2ccccc12	27.5	n	n	n	n	n
CCS(=O)(=O)c1ncc(Cl)c(C(=O)Nc2ccc(S(=O)(=O)N(C)c3ccccc3)cc2)n1	59	n	n	n	n	n
COc1ccc(OC)c(-c2cc(C(=O)N/N=C/c3ccc(F)cc3)c3ccccc3n2)c1	n	n	n	n	n	n
O=C(/C=C/c1ccccc1)NC(NC(=S)Nc1ccc(Cl)cc1Cl)C(Cl)(Cl)Cl (stereo not drawn)	n	34.3	n	n	n	n
CCOP(=O)(Nc1cccc2oc(=O)c3ccccc3c12)OCC	n	n	n	n	n	n
Nc1nc(SCc2ccccc2[N+](=O)[O-])c2ncn(Cc3ccccc3)c2n1	40	n	n	n	n	n
Cc1nc2ccc(NS(=O)(=O)c3ccc4c(c3)OCCO4)cc2s1	27.1	n	n	n	n	n
O=C(COC(=O)C1CCC(=O)N1)Nc1ccccc1Br (stereo not drawn)	n	n	n	21.4	n	n
CC(C)C1C(=O)N(Cc2cn(Cc3ccco3)nn2)CCS(=O)(=O)N1Cc1ccc(-c2cccc(N(C)C)c2)cc1 (stereo not drawn)	n	n	n	n	17.8	n
O[C@@H]1CN(CC2CCCCC2)[C@@H](c2ccccc2)C[C@H]1n1cc(-c2ccc(F)cc2)nn1	n	n	n	n	n	n
CCC1=C(OC(=O)N(CC)CC)N2C(=O)OC(=NCC3CC3)[C@]2(Cc2ccccc2)[C@H]2C1=CC[C@H]1C(=O)NC(=O)[C@H]12	n	n	n	n	n	n
O=C(Nc1cc(S(=O)(=O)N2CCCCC2)ccc1O)c1ccccc1NS(=O)(=O)c1ccc(F)cc1	n	n	n	n	n	n
Cc1ccc(C(=O)C(C)Oc2ccc3ccc(=O)oc3c2)cc1 (stereo not drawn)	n	n	n	n	n	n
SMILES	CHRM4 antagonist	M5 antag	M4 ag	M5 PAM	CHRM4 PAM	M5 ag
CCCC1=NN2C(=N)/C(=C\c3cc(C)n(Cc4ccccc4)c3C)C(=O)N=C2S1	n	n	42	n	n	36
Cc1ccc(S(=O)(=O)N(C)CC(=O)NCc2ccncc2)cc1	n	n	n	n	n	n
Cc1nnc(NN2CCOCC2)[nH]c1=O	n	n	n	n	n	n
Cc1nc(N)sc1C(=O)N/N=C/c1cccnc1	n	n	n	19.5	n	n
CCOC(=O)/C=c1\s/c(=C\c2ccc(C)cc2)c(=O)n1CC(=O)NCc1ccco1	n	n	n	n	19	n
CSc1nc(N)nc2c1ncn2CC(=O)N1CCN(Cc2c(C)cc(C)cc2C)CC1	n	32	n	n	n	n
CCCC(=O)N1CCN(c2nc3ccc(Br)cc3s2)CC1	n	n	n	n	29	n
